Data set [1] has as its system human beings. Conditions: cited from earlier work.
Data set [2] has as its system human beings. To be noted: intravenous infusion of native GLP-2, human beings; cited from earlier work.
A short description of data set [3]: Plasma total GLP-2 concentration after subcutaneous GLP-2. It counts as in vivo, human beings. To be noted: 1500 μg of GLP-2 subcutaneously. The essentials: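 Plasma total GLP-2 was measured during the study A visits in healthy men (randomized, single-blind crossover, visits 4 weeks apart). After an overnight fast, subjects received nasoduodenal formula feeding under a pancreatic clamp, then a single subcutaneous GLP-2 dose (1500 ug) or placebo at 9 AM. Sampling continued over the kinetic study.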

Data set [4] concerns healthy men. It is filed as in vivo, human beings. Conditions: study B. The essentials: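 Six healthy men were studied in a randomized, single-blind crossover (visits 4 weeks apart). At 7 am they drank a liquid meal containing 120,000 IU retinyl palmitate, with no food thereafter. At 2 pm (T = 0, 7 h post-meal) they received s.c. GLP-2 1500 mcg or placebo, with blood sampled for 3 h. TRL TG, retinyl palmitate and apoB-48 were measured. Incremental AUC over 0–3 h used the T = 0 concentration as baseline.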

In data set [5] the test system is healthy men. It counts as in vivo, human beings. To be noted: study A. The essentials: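 Six healthy normoglycemic, normolipidemic men took part in a randomized, single-blind crossover (visits 4 weeks apart). After an overnight fast, liquid mixed-macronutrient formula was infused nasoduodenally for 15 h from 4 AM. A pancreatic clamp (somatostatin, insulin, glucagon, growth hormone) started at 7 AM. At 9 AM came primed constant d3-leucine for 10 h plus s.c. GLP-2 1500 ug or placebo. AUC covered the first 3 h. Multicompartmental modelling gave FCR.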

Where [6] appears, read: GLP-2 1500 mcg s.c. 7 h after meal, N = 6, vs placebo P = .002.
Where [7] appears, read: GLP-2 1500 μg s.c. single dose, n = 6, vs placebo P = .03.
[8] abbreviates: GLP-2 1500 μg s.c., n = 6, vs placebo P = .02.

In the case of `N[C@@H](CC(=O)N1CCn2c(nnc2C(F)(F)F)C1)Cc1cc(F)c(F)cc1F` [sitagliptin], in the data set on human beings [1] (acute), the “effect on chylomicron production in human beings” value is recorded as “acutely reduces chylomicron production”.
In the case of exenatide, in the data set with human beings [1], the “effect on chylomicron secretion in human beings” value is “reduces chylomicron secretion”.
With glucagon-like peptide-2 [GLP-2], the “effect on postprandial plasma TG and free fatty acid (FFA) concentrations” value in the data set on human beings [2] was “increase”. Moreover, the “GLP-2 concentration at 4 hours relative to the level at 2 hours” value in data set [3] is “approximately half”. For the same molecule, the “plasma total GLP-2 concentration compared with placebo” value in data set [3] (2 and 4 hours after administration) is “significantly increased”. Further, the “plasma glucose concentration, GLP-2 vs placebo” value in the data set on healthy men [4] is listed as “no significant difference”. Moreover, in the data set with healthy men [4] (setting [6]), the “TRL TG iAUC0-3” value was 0.28 ± 0.16 mmol/L/h and the “TRL retinyl palmitate iAUC0-3” value turned out to be 0.86 ± 0.21 µmol/L/h. For the same molecule, the “chylomicron (Sf > 400) retinyl palmitate peak concentration at 60 minutes” value with healthy men [4] (GLP-2 1500 mcg s.c. 7 h after meal, n = 5, vs placebo P = .003) stood at 0.38 ± 0.06 µmol/L. For the same molecule, the “TRL apoB-48 iAUC0-3” value in the data set with healthy men [4] (GLP-2 1500 mcg s.c. 7 h after meal, n = 6, vs placebo P = .04) is 1.45 ± 1.72 mg/L/h. In addition, the “TRL TG peak increment” value with healthy men [4] (GLP-2 1500 mcg s.c. 7 h after meal, vs placebo P = .003) is 0.42 ± 0.11. The “TRL apoB-48 peak increment” value in the data set with healthy men [4] (GLP-2 1500 mcg s.c. 7 h after meal, vs placebo P = .006) came to 2.1 ± 0.8. For the same molecule, in the data set with healthy men [5] (setting [7]), the “plasma TG area under the concentration curve in the first 3 hours (AUC0-3)” value amounted to 3.1 ± 0.4 mmol/L/h and the “plasma TG peak concentration at 1 hour” value is 1.23 ± 0.20 mmol/L. In the data set on healthy men [5] (setting [8]), the “TRL apoB-48 AUC0-3” value turned out to be 19.3 ± 5.0 mg/L/h and the “TRL apoB-48 peak concentration 1 hour after administration” value was 9.5 ± 2.6 mg/L. Further, the “TRL TG peak concentration at 1 hour” value with healthy men [5] (GLP-2 1500 μg s.c., n = 6, vs placebo P = .15) is listed as 0.79 ± 0.09 mmol/L. Moreover, the “TRL TG AUC0-3” value in the data set with healthy men [5] (GLP-2 1500 μg s.c., n = 6, vs placebo P = .24) amounted to 1.9 ± 0.2 mmol/L/h. Moreover, the “TRL apoB-100 mean concentration for the 10-hour kinetics study” value with healthy men [5] (GLP-2 1500 μg s.c., n = 6, vs placebo P = .5) amounted to 74.8 ± 7.4 mg/L. Further, the “TRL apoB-100 AUC0-3” value with healthy men [5] (GLP-2 1500 μg s.c., n = 6, vs placebo P = .95) turned out to be 216 ± 21.9 mg/L/h. Also, the “mean plasma glucagon concentration” value in the data set on healthy men [5] (GLP-2 1500 μg s.c., pancreatic clamp, vs placebo P = .01) amounted to 143.3 ± 14.2 pg/mL. The “mean plasma glucose concentration” value with healthy men [5] (GLP-2 1500 μg s.c., pancreatic clamp, vs placebo P = .049) is recorded as 8.7 ± 0.3 mmol/L. For the same molecule, in the data set on healthy men [5] (during kinetic study), the “plasma FFA concentration, GLP-2 vs placebo” value is on record as “no significant difference” and the “plasma insulin concentration, GLP-2 vs placebo” value is “no significant difference”.
